MLLE-PAM2 inh = inhibitors of microRNA-mediated deadenylation, human PABP1 MLLE binding; inhibition, % at 20 µM; GST-MLLE / FITC-PAM2 fluorescence polarization; 360,000 tested, 0.36% active; AID 588489; P11940; in the data active means inhibition above about 35%, passing the limit was not always enough;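 further: plate controls were DMSO wells with GST-MLLE for no effect and wells lacking GST-MLLE protein for full effect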
Target sequence (P11940 whole entry, looked up): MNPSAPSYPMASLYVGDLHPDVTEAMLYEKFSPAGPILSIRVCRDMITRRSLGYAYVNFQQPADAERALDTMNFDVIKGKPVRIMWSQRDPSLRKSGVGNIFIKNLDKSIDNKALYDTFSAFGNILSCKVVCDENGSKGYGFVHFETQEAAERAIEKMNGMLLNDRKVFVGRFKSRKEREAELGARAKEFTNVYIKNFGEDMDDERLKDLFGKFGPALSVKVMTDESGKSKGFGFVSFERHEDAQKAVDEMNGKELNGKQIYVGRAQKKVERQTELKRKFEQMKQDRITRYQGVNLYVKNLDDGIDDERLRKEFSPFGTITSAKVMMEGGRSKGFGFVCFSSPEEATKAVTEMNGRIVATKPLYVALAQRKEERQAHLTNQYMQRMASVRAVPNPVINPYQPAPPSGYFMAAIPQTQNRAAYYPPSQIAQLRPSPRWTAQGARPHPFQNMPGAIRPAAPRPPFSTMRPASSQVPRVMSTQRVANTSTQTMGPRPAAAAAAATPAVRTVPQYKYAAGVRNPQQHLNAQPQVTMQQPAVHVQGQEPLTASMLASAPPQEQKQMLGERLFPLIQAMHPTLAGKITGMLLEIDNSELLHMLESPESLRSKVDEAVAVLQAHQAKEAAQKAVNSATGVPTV
eIF4H inh = inhibitors of RNA binding by human eIF4H; eIF4H fluorescence polarization binding assay; 290,000 tested, 0.94% active; inhibition, % at 35 µM;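 further: calls also rest on retests at 20 µM and on dose response follow-up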
PABP FP inh = blocks human PABP binding to poly(A) RNA; fluorescence polarization; calls only at 35 µM; 290,000 tested, 1% active; AID 2014;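 further: calls also rest on retests at 20 µM and on dose response follow-up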
MT1-MMP act inh = MT1-MMP (human) activation inhibition | P50281 | HT1080 RFP-PRO-GFP cells, GFP/RFP ratio fluorescence, overnight; percent of plate control window, DMSO zero | 360,000 tested, 0.061% active | GFP/RFP ratio change, % at 20 µM;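 active means GFP/RFP ratio change of at least 30% with cell ATP level not reduced by more than half and red fluorescence within 50% of control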
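Compound: 20 µM single dose, 1% DMSO / System: HT1080 RFP-PRO-GFP cells / Controls: DMSO and RFP-L50D-GFP cell wells / Read-out basis: GFP/RFP fluorescence ratio / Schedule: overnight compound exposure at 37 °C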
SKN-1 block = inhibitors of C. elegans SKN-1; C. elegans VP596 Pgst-4::GFP/RFP ratio, acrylamide-induced, 24 h; inhibition, % at 21.8 µM; 360,000 tested, 0.49% active;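 active means interference check ratio from 0.5 to 1.5 plus GFP to RFP signal ratio inhibition reaching or exceeding a fixed threshold, cut at about 30% in these data, passing the limit was not always enough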
Starred values were filed as active, the others as inactive; i = inactive; u = inconclusive; x = not tested or not shown; + = active, no number; ! = not confirmed by another sample. An excerpt weighted towards active compounds, which were near 1.8% of everything screened. Unless noted, how the calls were made is not given here.

SMILES	MLLE-PAM2 inh	eIF4H inh	PABP FP inh	MT1-MMP act inh	SKN-1 block
CCn1c2ccccc2c2cc(/C=N/NC(=O)c3cccc(C)c3)ccc21	-7	-2	i	-4	45*
Cc1ccc(Nc2nnc(SCc3cc(=O)n4cc(C)ccc4n3)s2)cc1	-19	1	i	1	0
O=C1COc2ccc(S(=O)(=O)N3CCC(C(=O)NCc4ccccc4)CC3)cc2N1	3	-17	i	3	16
CCOc1ccc2[nH]c(=O)c(C(c3nnnn3Cc3ccco3)N3CCC(C)CC3)cc2c1 (stereo unspecified)	-31	50*	+	-6	7
CCN(CC)c1ccc(C=C(c2nnnn2-c2ccc(C)cc2)c2nnnn2-c2ccc(C)cc2)cc1	-71	53*	i	-40	15
O=C(Nc1cccc(S(=O)(=O)C(F)(F)F)c1)[C@H]1C[C@H](O)[C@@H](CO)O1	4	x	x	-1	15
COc1ccc2oc(C(F)(F)C(F)F)cc(=O)c2c1	-6	4	i	4	36*
COc1cc(OC)c(-c2nn3c(-c4ccco4)nnc3s2)cc1OC	3	75*	i	16	21
O=C(c1ccccc1C(=O)N1CCN(c2ccccc2)CC1)N1CCN(c2ccccc2)CC1	86	127*	+	-83	-6
O=C(OCC(=O)N1CCCC1)c1ccccc1C(=O)c1ccccc1	4	x	x	-3	3
CCCNC(=O)c1nnsc1S(=O)c1ccc(Cl)cc1 (stereo unspecified)	37*	-10	i	-10	13
C[C@]1(CC/C(=C/CO)CO)[C@H](C=O)CC[C@@]23COC(=O)C2=CCC[C@@H]31	-2	x	x	5	-5
COc1cccc(N2C(=O)CC(N3CCc4ccccc43)C2=O)c1 (stereo unspecified)	14	-8	i	8	-8
CC(/C=N/NC(=O)c1ccc(CN2c3cccc4cccc(c34)S2(=O)=O)cc1)c1ccccc1 (stereo unspecified)	-8	-12	i	1	14
N#Cc1ccc(CC(=O)c2ccccc2)[nH]c1=O	9	x	x	-29	44*
Cc1cc(=O)[nH]c(SCC(=O)NC(C)C2CC3CCC2C3)c1C#N (stereo unspecified)	-1	3.3*	+	-3	1
O=C(/C=C/Nc1ccc(F)cc1F)c1ccc(Br)cc1	7	x	x	-1	8
Cc1ccc(COC(=O)Cc2coc3cc(O)ccc23)cc1	-1	1	i	3	16
O=C(CCc1ccc(S(=O)(=O)N2CCOCC2)cc1)N/N=C/c1ccc(F)cc1F	0	-6	i	2	7
CC1Cc2ccccc2N1C(=O)c1cc2cccnc2n(C)c1=O (stereo unspecified)	-15	x	x	-2	-3
CNc1ccc(Br)cc(C(=O)/C=C/c2cccc(OC)c2)c1=O	-63	80*	+	-8	17
CN(CCCN1CCOCC1)C(=O)c1cc(COc2cccc(C(F)(F)F)c2)on1	7	-18	i	2	45*
Nc1ncnc2c1ncn2[C@@H]1O[C@H](C(=O)NS(=O)(=O)c2cccs2)[C@@H](O)[C@H]1O	0	x	x	1	-8
COC(=O)/C=c1/s/c(=C(/C#N)C(=O)N2CCCCC2)n(-c2ccccc2)c1=O	18	4	i	3	4
CC(C)CNC(=O)C(=O)Nc1cc2c3c(c1)C(C)C(=O)N3CCC2 (stereo unspecified)	6	2	i	0	11
SMILES	MLLE-PAM2 inh	eIF4H inh	PABP FP inh	MT1-MMP act inh	SKN-1 block
O=C(CSc1nnc(CNC(=O)c2c(F)cccc2F)o1)NCc1ccc2c(c1)OCO2	18	x	x	0	2
Cc1cccn2c(=O)c3cc(C(N)=S)c(=N)n(CCCN4CCOCC4)c3nc12	19	75*	+	-6	10
CCNC(=O)c1sc(=S)n(-c2ccc(C)cc2)c1N	44*	-4	i	3	-11
O=C(CN1C(=O)S/C(=C\c2ccc(-c3cc(C(=O)O)ccc3Cl)o2)C1=O)Nc1ccc2c(c1)OCO2	6	68*	+	2	4
CC(/C=C\c1cccnc1)=C/C(=O)O	5	73*!	i	-2	10
O=C(O)CC(SCC(=O)Nc1ccc(S(=O)(=O)N2CCCC2)cc1)C(=O)O (stereo unspecified)	40*	-10	i	-4	-4
Cc1ccccc1-c1nn(-c2ccc(F)cc2F)cc1CNC1CC1	0	54*	+	1	-1
CCC(=O)c1ccc(N2CCN(C(=O)c3cccs3)CC2)c(F)c1	1	-12	i	1	-8
COc1ccc(NC(=O)CSc2ccc(-c3ccco3)nn2)cc1	17	12	i	3	13
N#Cc1cccc(NC(=O)c2cc(C3CCCCN3C(=O)c3ccccn3)on2)c1 (stereo unspecified)	15	x	x	-1	2
Cc1ccc(C(=O)NC(=S)Nc2ccc(Oc3ccc(Cl)cc3)cc2)cc1	29	-10	i	-6	-11
CCOC(=O)c1[nH]c2c(c1C)C(=O)CC(c1ccco1)C2 (stereo unspecified)	-14	99*	+	16	7
O=C(c1ccc(S(=O)(=O)NCc2ccco2)cc1)N1CCN(c2ccc(F)cc2)CC1	11	x	x	3	33*
O=C(COC(=O)/C=C/c1ccco1)NCc1ccco1	0	86*	i	0	-7
COc1ccc2c(c1)c(CC(=O)Nc1ccc(C(C)=O)cc1)c(C)n2C(=O)c1ccc(Cl)cc1	-10	53*	+	-6	9
Cc1ccc(Cl)cc1-c1cc(C(=O)N2CCc3ccccc3C2)[nH]n1	-3	x	x	3	12
O=C(c1[nH]c(C(F)(F)F)nc1-c1ccccc1)N1CCN(c2c(Cl)cncc2Cl)CC1	-11	x	x	-4	-1
Nc1cc2c(cc1Cl)-c1ccc(Cl)cc1C2	9	x	x	-2	30
Cc1c(C(=O)OCc2ccccc2)[nH]c2c1C(=O)CC(c1ccco1)C2 (stereo unspecified)	8	81	+	3	6
CC(CNC(=O)c1ccc(C#N)cc1)NC(=O)c1ccc(C#N)cc1 (stereo unspecified)	19	-8	i	0	27
CCC1=NN2C(=N)/C(=C/c3c(C)nn(-c4ccccc4)c3Cl)C(=O)N=C2S1	3	74*	+	0	6
Nc1cc(-c2cccc(Br)c2)nn1Cc1ccccc1	-1	+	i	-1	15
CCN(CC)c1ccc2cc(C(N)=O)c(=O)oc2c1	-47	38	i	-14	15
O=C(Nc1cccnc1)c1c(O)c2cccc3c2n(c1=O)CC3	17	6	i	-5	38*
CN(C)c1cccc(NC2=CC(=[N+]3CCOCC3)CC(C)(C)C2)c1	-94	10	+	-6	23
CCC1CCCCN1CCNS(=O)(=O)c1ccc2c(c1)oc(=O)n2C (stereo unspecified)	-12	-1	i	3	10
CCN(C(=O)COC(=O)CCOc1cc(C)ccc1C)c1c(N)n(Cc2ccccc2)c(=O)[nH]c1=O	-2	x	x	-2	7

Screening data as filed in PubChem.
